Laboratory results as given in ChEMBL document CHEMBL4371033, “Highly Potent and Selective Plasmin Inhibitors Based on the Sunflower Trypsin Inhibitor-1 Scaffold Attenuate Fibrinolysis in Plasma” (J Med Chem, 2019).
Residues, ends and D or L forms follow the SMILES beside them.

Columns and labels:
[1] = biological target: T1, Cathepsin G (Homo sapiens, UniProt P08311); experiment: Inhibition of human cathepsin G using Suc-AAPF-MCA as substrate after 30 mins
T1 sequence (P08311 whole entry): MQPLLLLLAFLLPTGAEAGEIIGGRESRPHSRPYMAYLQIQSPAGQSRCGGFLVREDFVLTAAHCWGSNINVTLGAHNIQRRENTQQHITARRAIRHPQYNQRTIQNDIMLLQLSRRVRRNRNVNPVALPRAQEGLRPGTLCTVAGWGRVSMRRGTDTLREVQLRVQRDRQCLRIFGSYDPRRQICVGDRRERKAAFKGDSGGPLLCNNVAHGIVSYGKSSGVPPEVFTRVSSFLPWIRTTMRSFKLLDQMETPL

[2] = biological target: Coagulation factor IX (Homo sapiens, UniProt P00740); experiment: Inhibition of activated beta-factor 9 (unknown origin) using Boc-QGR-MCA as substrate after 30 mins relative to untreated control
[3] = biological target: Plasma kallikrein (Homo sapiens, UniProt P03952); experiment: Inhibition of plasma KLK (unknown origin) using Ac-NLTR-pNA as substrate after 30 mins relative to untreated control
[4] = biological target: Plasminogen (Homo sapiens, UniProt P00747); experiment: Inhibition of human plasmin assessed as dissociation rate constant using Ac-RM(O2)YR-pNA as substrate after 30 mins
How it was run: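 koff from the Baici and Gyger-Marazzi method: the lag phase before steady-state hydrolysis was compared between protease/inhibitor preincubated and substrate plus inhibitor added together. Human plasmin in 100 mM Tris pH 8.0, 100 mM NaCl, 0.005% Triton X-100, pNA substrate read at 405 nm.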

[5] = species: Homo sapiens; experiment: Selectivity index, ratio of IC50 for inhibition of uPA (unknown origin) to IC50 for Inhibition of human plasmin
[6] = species: Homo sapiens; experiment: Selectivity index, ratio of IC50 for inhibition of activated beta-factor 11 (unknown origin) to IC50 for Inhibition of human plasmin
[7] = species: Homo sapiens; experiment: Selectivity index, ratio of IC50 for inhibition of plasma KLK (unknown origin) to IC50 for Inhibition of human plasmin

Chain of Coagulation factor IX (P00740 47-191 limits assumed): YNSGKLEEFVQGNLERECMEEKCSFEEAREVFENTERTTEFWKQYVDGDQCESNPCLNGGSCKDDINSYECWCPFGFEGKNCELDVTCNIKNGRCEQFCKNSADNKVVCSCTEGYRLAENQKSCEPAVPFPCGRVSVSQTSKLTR
Chain of Coagulation factor IX (P00740 227-461 limits assumed): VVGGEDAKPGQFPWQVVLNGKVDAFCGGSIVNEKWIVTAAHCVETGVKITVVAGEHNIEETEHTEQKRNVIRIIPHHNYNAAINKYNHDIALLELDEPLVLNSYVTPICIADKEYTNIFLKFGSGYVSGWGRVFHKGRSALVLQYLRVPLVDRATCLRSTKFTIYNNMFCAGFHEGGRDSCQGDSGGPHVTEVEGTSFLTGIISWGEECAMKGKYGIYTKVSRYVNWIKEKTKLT
Chain of Plasma kallikrein (P03952 20-390 limits assumed): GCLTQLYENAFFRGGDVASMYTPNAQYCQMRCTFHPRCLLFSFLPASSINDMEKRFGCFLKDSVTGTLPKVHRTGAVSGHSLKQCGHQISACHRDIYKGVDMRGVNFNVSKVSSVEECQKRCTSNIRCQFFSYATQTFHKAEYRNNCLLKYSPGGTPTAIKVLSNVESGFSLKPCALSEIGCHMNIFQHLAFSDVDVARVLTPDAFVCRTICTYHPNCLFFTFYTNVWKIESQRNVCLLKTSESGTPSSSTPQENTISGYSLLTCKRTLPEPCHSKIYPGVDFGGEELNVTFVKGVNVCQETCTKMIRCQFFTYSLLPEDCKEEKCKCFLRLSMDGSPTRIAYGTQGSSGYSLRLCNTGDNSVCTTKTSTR
Chain of Plasma kallikrein (P03952 391-638 limits assumed): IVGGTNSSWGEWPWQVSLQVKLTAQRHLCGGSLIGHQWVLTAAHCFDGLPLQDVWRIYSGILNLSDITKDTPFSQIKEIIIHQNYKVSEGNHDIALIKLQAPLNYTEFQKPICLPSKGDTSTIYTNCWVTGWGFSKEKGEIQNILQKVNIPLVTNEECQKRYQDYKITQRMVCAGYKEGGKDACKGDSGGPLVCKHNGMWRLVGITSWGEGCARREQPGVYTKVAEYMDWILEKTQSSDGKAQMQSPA
Chain of Plasminogen (P00747 97-580 limits assumed): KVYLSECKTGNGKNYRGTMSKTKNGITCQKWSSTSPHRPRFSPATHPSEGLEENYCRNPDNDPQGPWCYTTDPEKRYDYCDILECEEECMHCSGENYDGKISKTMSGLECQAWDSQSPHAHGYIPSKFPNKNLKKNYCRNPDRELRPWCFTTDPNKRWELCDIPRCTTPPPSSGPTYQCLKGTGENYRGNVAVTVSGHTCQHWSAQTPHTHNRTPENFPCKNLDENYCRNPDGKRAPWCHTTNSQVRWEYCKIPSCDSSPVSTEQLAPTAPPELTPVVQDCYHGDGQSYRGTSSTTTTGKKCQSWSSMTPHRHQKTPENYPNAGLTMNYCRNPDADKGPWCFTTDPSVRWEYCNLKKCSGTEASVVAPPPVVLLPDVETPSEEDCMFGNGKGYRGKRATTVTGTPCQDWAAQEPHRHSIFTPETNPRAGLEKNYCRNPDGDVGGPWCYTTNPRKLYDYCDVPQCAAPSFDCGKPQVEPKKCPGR
Chain of Plasminogen (P00747 581-810 limits assumed): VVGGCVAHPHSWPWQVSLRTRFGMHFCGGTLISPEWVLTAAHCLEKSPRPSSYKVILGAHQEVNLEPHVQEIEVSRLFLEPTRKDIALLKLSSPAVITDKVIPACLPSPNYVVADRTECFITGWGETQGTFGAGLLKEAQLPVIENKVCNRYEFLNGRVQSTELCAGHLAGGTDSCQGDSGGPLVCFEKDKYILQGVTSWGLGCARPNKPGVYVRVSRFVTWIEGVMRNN

Compound: CC[C@H](C)[C@@H]1NC(=O)[C@@H]2CCCN2C(=O)[C@@H]2CCCN2C(=O)[C@H](CCCCN)NC(=O)[C@H](CO)NC(=O)[C@H](CCCCN)NC(=O)[C@H](Cc2ccc(O)cc2)NC(=O)[C@@H]2CSSC[C@H](NC1=O)C(=O)N[C@@H](Cc1ccccc1)C(=O)N1CCC[C@H]1C(=O)N[C@@H](CC(=O)O)C(=O)NCC(=O)N[C@@H](CCCNC(=N)N)C(=O)N2 (HELM PEPTIDE1{C.F.P.D.G.R.C.Y.K.S.K.P.P.I}$PEPTIDE1,PEPTIDE1,1:R3-7:R3|PEPTIDE1,PEPTIDE1,1:R1-14:R2$$$V2.0)
- Ki [1]: 29 µM
- Ki [2]: > 50 µM
- Ki [3]: > 50 µM
- K [4]: 9.9 ×10⁻⁴ /s
- Ratio IC50 [5]: > 1e+06
- Ratio IC50 [6]: > 1e+06
- Ratio IC50 [7]: > 1e+06
